High-throughput results: PubChem BioAssay, several laboratories
ABCB6 inh MLPCN: inhibitors of human ABC transporter ABCB6; fluorescence ratio to DMSO, % at 10 µM; K562-ABCB6 porphyrin accumulation, flow cytometry, 1 h; stronger effect = lower value; hit rate 0.19% among 360,000; Q9NP58;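 active = fluorescence ratio to DMSO below 75%, the collection mean minus 3 SD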;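 also: signal is porphyrin accumulated inside mitochondria; lower ratio means ABCB6 inhibition with less porphyrin fluorescence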
TbMetRS inhib: blocks T. brucei methionyl-tRNA synthetase activity; purified T. brucei MetRS, ATP depletion, Kinase-Glo luminescence; inhibition, % at 11.9 µM; hit rate 0.4% among 360,000; AID 624268;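 active = inhibition above a per-plate cutoff of the control wells' mean inhibition plus 3 SD, cut at about 5.5% in these data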
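Measured by: Kinase-Glo luciferase luminescence reporting remaining unconsumed ATP. Material: purified T. brucei MetRS enzyme. Doses: 11.9 µM compound single dose, 0.9% DMSO. Medium: HEPES buffer containing pyrophosphatase, BSA, spermine, DTT. Times: 15 min preincubation, 2 h reaction, all 25 °C. Reagent: methionine, ATP and bulk E. coli tRNA.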
iPSC survival up: hiPSC single-cell survival enhancement; ATPlite luminescence; 100% = ROCK inhibitor wells, 0% = DMSO; survival enhancement, % at 20 µM; hit rate 0.044% among 360,000; in the data active = survival enhancement above about 18%;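 also: cells exposed to compounds for 16 hours before the ATP read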
MC4R ag barr: activates human MC4R beta-arrestin recruitment. U2OS MC4R beta-arrestin complementation, luminescence; percent of melanotan II response, DMSO zero. activation, % at 8.9 µM. hit rate 0.98% among 360,000. AID 540308;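 active = activation above a per-plate cutoff, the mean activation of sample wells on that plate plus 3 SD, cut at about 8% in these data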
Target sequence (P32245 whole entry, looked up): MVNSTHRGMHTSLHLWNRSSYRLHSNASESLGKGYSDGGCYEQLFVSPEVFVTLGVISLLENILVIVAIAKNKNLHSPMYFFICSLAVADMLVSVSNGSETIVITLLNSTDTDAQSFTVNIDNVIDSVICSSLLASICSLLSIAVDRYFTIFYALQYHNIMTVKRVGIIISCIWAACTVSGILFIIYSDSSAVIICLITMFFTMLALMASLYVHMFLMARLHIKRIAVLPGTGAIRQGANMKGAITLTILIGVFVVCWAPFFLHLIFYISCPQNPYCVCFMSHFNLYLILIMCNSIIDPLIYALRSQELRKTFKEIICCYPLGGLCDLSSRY
Exocytosis inh: lytic granule exocytosis inhibition | AID 651702 | hit rate 0.66% among 360,000 | inhibition, % at 10 µM | TALL-104 LAMP-1 surface exposure, flow cytometry; cells stimulated with thapsigargin and PMA;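 active = inhibition above about 55%, limit read from the data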
MC4R antagonist: blocks human MC4R cAMP signaling. P32245. MC4R-expressing cells, MTII-stimulated cAMP, LANCE TR-FRET. inhibition, % at 6.5 µM. hit rate 0.48% among 360,000. AID 540295;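 active = inhibition above its plate's cutoff, the mean of tested wells on that plate plus 3 SD, cut at about 29% in these data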
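system = U2OS cells with stable human MC4R expression | also added = Melanotan II challenge after compound preincubation | dosing = one concentration, 6.5 µM nominal | incubation = compound 30 min, challenge 1 h, detection 1 h | measured by = TR-FRET with Eu-cAMP and labeled anti-cAMP, 671 nm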
U2OS cAMP counter: counter-screen for MC4R antagonists: nonselective cAMP signaling inhibitors. hit rate 26% among 1,600. parental U2OS, forskolin cAMP, LANCE TR-FRET. shares compounds with MC4R antagonist. AID 602193. inhibition, % at 6.5 µM;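 active = mean inhibition over triplicates above the low-control well mean plus 3 SD, set per campaign, cut at about 13% in these data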;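 also: signal is single emission at 671 nm which falls as cellular cAMP rises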
MC4R cAMP antag: human MC4R cAMP antagonism confirmation; shares compounds with MC4R antagonist; MC4R-expressing cells, MTII-stimulated cAMP, TR-FRET; inhibition, % at 6.5 µM; hit rate 27% among 1,600; AID 602195; in the data active = inhibition above about 29%
Hits are given with their value. The list is not random: actives were taken first. Their share in the collection is about 2.6%.

CCOC(=O)c1c(NC(=S)Nc2ccccc2)sc2c1CC(C)(C)SC2 was read as ABCB6 inh MLPCN inactive, TbMetRS inhib inactive, iPSC survival up inactive, MC4R ag barr inactive, Exocytosis inh inactive, MC4R antagonist 35.1, U2OS cAMP counter inactive and MC4R cAMP antag inactive.
`O=C(NCC(c1cccs1)N1CCOCC1)c1ccccc1NS(=O)(=O)c1ccc(Cl)c([N+](=O)[O-])c1` (stereo unspecified) gave ABCB6 inh MLPCN inactive, TbMetRS inhib inactive, iPSC survival up inactive, MC4R ag barr inactive, Exocytosis inh inactive, MC4R antagonist 29.5, U2OS cAMP counter inactive and MC4R cAMP antag inactive.
`CCOc1ccc2oc(C(=O)Nc3ccc4c(c3)OCO4)c(C)c2c1` gave ABCB6 inh MLPCN inactive, TbMetRS inhib inactive, iPSC survival up inactive, MC4R ag barr inactive, Exocytosis inh inactive and MC4R antagonist inactive.
O=C(c1ccccc1)C(CCC(CN1CCOCC1)C(=O)c1ccccc1)CN1CCOCC1 (stereo unspecified) was read as ABCB6 inh MLPCN inactive, TbMetRS inhib inactive, iPSC survival up inactive, MC4R ag barr inactive, Exocytosis inh 76, MC4R antagonist 41, U2OS cAMP counter inactive and MC4R cAMP antag inactive.
Screening COc1ccccc1NC(=O)C(=O)NCCC1CCCCN1S(=O)(=O)c1cccs1 (stereo unspecified) returned ABCB6 inh MLPCN inactive, TbMetRS inhib inactive, iPSC survival up inactive, MC4R ag barr inactive, Exocytosis inh inactive and MC4R antagonist inactive.
For O=C(CCn1nc(-c2ccc(Cl)cc2)ccc1=O)N1CCN(c2ccccc2)CC1 the results were ABCB6 inh MLPCN inactive, TbMetRS inhib inactive, iPSC survival up inactive, MC4R ag barr inactive, Exocytosis inh inactive and MC4R antagonist inactive.
`O=C(OC1CCOC1=O)c1ccc(Cl)c(S(=O)(=O)N2CCCCC2)c1` (stereo unspecified) gave ABCB6 inh MLPCN inactive, TbMetRS inhib inactive, iPSC survival up inactive, MC4R ag barr inactive, Exocytosis inh inactive, MC4R antagonist 34.2, U2OS cAMP counter inactive and MC4R cAMP antag inactive.
Screening O=C(CCN1CCCC1Cc1ccccc1)c1ccc2c(c1)OCCO2 (stereo unspecified) returned ABCB6 inh MLPCN inactive, TbMetRS inhib inactive, iPSC survival up inactive, MC4R ag barr inactive, Exocytosis inh 100.2, MC4R antagonist 36.5, U2OS cAMP counter 16.4 and MC4R cAMP antag 35.2.
Screening NS(=O)(=O)c1ccc(O)c(NC(=O)c2ccc([N+](=O)[O-])cc2)c1 returned ABCB6 inh MLPCN inactive, TbMetRS inhib inactive, iPSC survival up inactive, MC4R ag barr inactive, Exocytosis inh inactive, MC4R antagonist 29, U2OS cAMP counter inactive and MC4R cAMP antag inactive.
Screening Fc1ccc(CNc2nc(-c3cccnc3)nc3ccccc23)cc1 returned ABCB6 inh MLPCN inactive, TbMetRS inhib inactive, iPSC survival up inactive, MC4R ag barr inactive, Exocytosis inh inactive and MC4R antagonist inactive.
For O=C(COC(=O)c1ccc(NS(=O)(=O)c2cccs2)cc1O)Nc1nc2ccccc2s1 the results were ABCB6 inh MLPCN inactive, TbMetRS inhib inactive, iPSC survival up inactive, MC4R ag barr inactive, Exocytosis inh inactive, MC4R antagonist 31, U2OS cAMP counter inactive and MC4R cAMP antag inactive.
For COc1ccc([C@H]2CC(=O)C[C@@H](CCn3cc(-c4cccnc4)nn3)O2)cc1 the results were ABCB6 inh MLPCN inactive, TbMetRS inhib inactive, iPSC survival up inactive and Exocytosis inh inactive.
For CS(=O)(=O)c1ccc(Cl)c(NC(=O)COC(=O)CNC(=O)c2ccc(Br)o2)c1 the results were ABCB6 inh MLPCN inactive, TbMetRS inhib inactive, iPSC survival up inactive, MC4R ag barr inactive, Exocytosis inh inactive, MC4R antagonist 32, U2OS cAMP counter inactive and MC4R cAMP antag inactive.
Screening O=C(COC(=O)c1cnc(Cl)c(Cl)c1)NCc1cccs1 returned ABCB6 inh MLPCN inactive, TbMetRS inhib inactive, iPSC survival up inactive, MC4R ag barr inactive, Exocytosis inh inactive, MC4R antagonist 36.0, U2OS cAMP counter 21.7 and MC4R cAMP antag 34.8.
For COC(=O)CNC(c1ccccc1)c1cc(Br)ccc1N (stereo unspecified) the results were ABCB6 inh MLPCN inactive, TbMetRS inhib inactive, iPSC survival up inactive, MC4R ag barr inactive, Exocytosis inh inactive, MC4R antagonist 31, U2OS cAMP counter inactive and MC4R cAMP antag inactive.
Screening CC1(C)c2cc(O)ccc2OC1N1CCOCC1 (stereo unspecified) returned ABCB6 inh MLPCN inactive, TbMetRS inhib inactive, iPSC survival up inactive, MC4R ag barr inactive, Exocytosis inh inactive and MC4R antagonist inactive.
`CC(C)Oc1ccc(CNC(=O)Cn2c(=O)c3cccn3c3cccnc32)cc1` gave ABCB6 inh MLPCN inactive, TbMetRS inhib inactive, iPSC survival up inactive, MC4R ag barr inactive, Exocytosis inh inactive and MC4R antagonist inactive.
`O=C(O)c1cccc(S(=O)(=O)Nc2ccccc2-c2ccccc2)c1` gave ABCB6 inh MLPCN inactive, TbMetRS inhib inactive, iPSC survival up inactive, MC4R ag barr inactive, Exocytosis inh inactive, MC4R antagonist 29, U2OS cAMP counter inactive and MC4R cAMP antag inactive.
`COc1ccc(C(C[N+](=O)[O-])c2c(C)[nH]n(-c3ccccc3)c2=O)cc1` (stereo unspecified) gave ABCB6 inh MLPCN inactive, TbMetRS inhib inactive, iPSC survival up inactive, MC4R ag barr inactive, Exocytosis inh inactive and MC4R antagonist inactive.
`CC1CC(C)CN(C(=O)C(C)N(C)CC(=O)Nc2ccc(Cl)cc2)C1` (stereo unspecified) gave ABCB6 inh MLPCN inactive, TbMetRS inhib inactive, iPSC survival up inactive, MC4R ag barr inactive, Exocytosis inh inactive and MC4R antagonist inactive.
Screening CCOc1cc(/C=C2\N=C(C)OC2=O)cc(Br)c1OCC(=O)OC returned ABCB6 inh MLPCN inactive, TbMetRS inhib inactive, iPSC survival up inactive, MC4R ag barr inactive, Exocytosis inh inactive, MC4R antagonist 44, U2OS cAMP counter inactive and MC4R cAMP antag inactive.
For Nc1ccc2nn(-c3cc([N+](=O)[O-])ccc3O)nc2c1 the results were ABCB6 inh MLPCN inactive, TbMetRS inhib inactive, iPSC survival up inactive, MC4R ag barr inactive, Exocytosis inh inactive, MC4R antagonist 29, U2OS cAMP counter inactive and MC4R cAMP antag inactive.
`COC(=O)C[C@H](NC(=O)Cn1cnc2c(SC)nc(N)nc21)C(=O)OC` gave ABCB6 inh MLPCN inactive, TbMetRS inhib inactive, iPSC survival up inactive, MC4R ag barr inactive, Exocytosis inh inactive and MC4R antagonist inactive.
For NC1=NC[C@H](Cc2ccccc2)N1CC1CCCCC1 the results were ABCB6 inh MLPCN inactive, TbMetRS inhib inactive, iPSC survival up inactive, MC4R ag barr inactive, Exocytosis inh inactive and MC4R antagonist inactive.
